Assay results taken from ChEMBL document CHEMBL1139946, “1-Aryl-4,6-dihydropyrazolo[4,3-d][1]benzazepin-5(1H)-ones: a new class of antiproliferative agents with selectivity for human leukemia and breast cancer cell lines” (Eur J Med Chem, 2007).
pIC50: −log10 of the molar value.

Columns and labels:
[1] = target: T1, NUAK family SNF1-like kinase 1 (Homo sapiens) (UniProt O60285); assay: Inhibition of ARK5 at 10 uM
T1 sequence (whole entry): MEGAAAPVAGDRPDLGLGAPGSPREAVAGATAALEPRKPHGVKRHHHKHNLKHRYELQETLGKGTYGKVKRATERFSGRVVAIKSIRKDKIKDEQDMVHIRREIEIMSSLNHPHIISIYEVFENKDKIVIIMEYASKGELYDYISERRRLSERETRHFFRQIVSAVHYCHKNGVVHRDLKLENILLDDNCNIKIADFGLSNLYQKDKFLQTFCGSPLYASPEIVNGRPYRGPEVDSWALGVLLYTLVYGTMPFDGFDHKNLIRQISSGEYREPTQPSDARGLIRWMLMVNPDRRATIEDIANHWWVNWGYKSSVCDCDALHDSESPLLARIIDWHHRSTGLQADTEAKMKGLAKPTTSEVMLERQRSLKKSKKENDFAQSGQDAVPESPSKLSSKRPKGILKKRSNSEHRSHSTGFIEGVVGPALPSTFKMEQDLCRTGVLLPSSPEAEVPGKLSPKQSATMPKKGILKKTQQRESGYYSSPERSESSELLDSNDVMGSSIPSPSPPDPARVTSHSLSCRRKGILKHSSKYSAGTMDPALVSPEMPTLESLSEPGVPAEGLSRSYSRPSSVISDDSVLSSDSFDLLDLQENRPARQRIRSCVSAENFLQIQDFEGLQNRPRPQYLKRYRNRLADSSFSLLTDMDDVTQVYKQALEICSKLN

[2] = target: Receptor tyrosine-protein kinase erbB-2 (Homo sapiens) (UniProt P04626); assay: Inhibition of ERBB2 at 10 uM
Receptor tyrosine-protein kinase erbB-2 (Homo sapiens), sequence (P04626 whole entry): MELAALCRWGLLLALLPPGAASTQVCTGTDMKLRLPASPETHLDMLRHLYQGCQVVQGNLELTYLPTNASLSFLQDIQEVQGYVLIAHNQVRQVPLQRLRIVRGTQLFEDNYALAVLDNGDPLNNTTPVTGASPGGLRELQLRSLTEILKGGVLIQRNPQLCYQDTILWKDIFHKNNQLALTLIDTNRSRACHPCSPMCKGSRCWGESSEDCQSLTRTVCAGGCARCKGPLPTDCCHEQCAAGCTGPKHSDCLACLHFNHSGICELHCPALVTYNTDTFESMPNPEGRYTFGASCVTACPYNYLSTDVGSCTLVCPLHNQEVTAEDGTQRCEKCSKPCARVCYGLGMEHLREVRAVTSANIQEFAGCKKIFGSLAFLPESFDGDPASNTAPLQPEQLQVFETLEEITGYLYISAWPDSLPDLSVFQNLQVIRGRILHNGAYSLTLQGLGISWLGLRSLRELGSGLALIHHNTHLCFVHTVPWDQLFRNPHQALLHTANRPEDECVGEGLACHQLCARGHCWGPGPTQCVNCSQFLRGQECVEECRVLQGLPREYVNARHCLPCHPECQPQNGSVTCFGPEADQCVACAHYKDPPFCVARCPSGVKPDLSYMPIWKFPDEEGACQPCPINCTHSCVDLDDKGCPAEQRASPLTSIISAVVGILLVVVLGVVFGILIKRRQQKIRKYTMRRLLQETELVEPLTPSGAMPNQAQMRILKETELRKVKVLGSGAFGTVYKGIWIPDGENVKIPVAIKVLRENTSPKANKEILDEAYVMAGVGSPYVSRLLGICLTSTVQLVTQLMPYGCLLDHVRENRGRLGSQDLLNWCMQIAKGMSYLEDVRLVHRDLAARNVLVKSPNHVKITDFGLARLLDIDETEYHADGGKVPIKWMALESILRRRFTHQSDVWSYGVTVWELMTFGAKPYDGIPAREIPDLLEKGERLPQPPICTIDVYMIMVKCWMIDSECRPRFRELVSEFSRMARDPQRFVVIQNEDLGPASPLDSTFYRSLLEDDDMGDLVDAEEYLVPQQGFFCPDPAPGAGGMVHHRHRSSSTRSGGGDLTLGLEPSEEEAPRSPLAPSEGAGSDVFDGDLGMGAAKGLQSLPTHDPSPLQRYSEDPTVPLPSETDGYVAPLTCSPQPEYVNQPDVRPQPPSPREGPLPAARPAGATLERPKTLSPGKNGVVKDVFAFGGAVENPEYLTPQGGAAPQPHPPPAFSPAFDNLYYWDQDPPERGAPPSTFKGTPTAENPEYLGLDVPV

[3] = target: 3-phosphoinositide-dependent protein kinase 1 (Homo sapiens) (UniProt O15530); assay: Inhibition of PDK1 at 10 uM
3-phosphoinositide-dependent protein kinase 1 (Homo sapiens), sequence (O15530 whole entry, looked up): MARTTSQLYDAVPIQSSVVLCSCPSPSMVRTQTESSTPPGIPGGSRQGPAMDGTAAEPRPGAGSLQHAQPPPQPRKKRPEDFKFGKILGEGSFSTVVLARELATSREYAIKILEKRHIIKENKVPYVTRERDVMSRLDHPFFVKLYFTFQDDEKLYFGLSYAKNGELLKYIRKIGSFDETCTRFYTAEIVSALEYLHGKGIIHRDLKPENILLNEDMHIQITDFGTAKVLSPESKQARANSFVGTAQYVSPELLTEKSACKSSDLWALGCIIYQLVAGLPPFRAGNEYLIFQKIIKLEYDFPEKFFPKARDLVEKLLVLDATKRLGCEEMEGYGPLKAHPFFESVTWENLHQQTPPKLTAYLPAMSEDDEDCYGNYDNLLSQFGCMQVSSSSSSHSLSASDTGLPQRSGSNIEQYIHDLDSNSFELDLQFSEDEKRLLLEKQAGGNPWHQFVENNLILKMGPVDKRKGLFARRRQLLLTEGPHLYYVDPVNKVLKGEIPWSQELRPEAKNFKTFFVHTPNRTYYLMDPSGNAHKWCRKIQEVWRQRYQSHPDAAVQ

[4] = target: T2, Serine/threonine-protein kinase PLK4 (Homo sapiens) (UniProt O00444); assay: Inhibition of SAK at 10 uM
T2 sequence (whole entry): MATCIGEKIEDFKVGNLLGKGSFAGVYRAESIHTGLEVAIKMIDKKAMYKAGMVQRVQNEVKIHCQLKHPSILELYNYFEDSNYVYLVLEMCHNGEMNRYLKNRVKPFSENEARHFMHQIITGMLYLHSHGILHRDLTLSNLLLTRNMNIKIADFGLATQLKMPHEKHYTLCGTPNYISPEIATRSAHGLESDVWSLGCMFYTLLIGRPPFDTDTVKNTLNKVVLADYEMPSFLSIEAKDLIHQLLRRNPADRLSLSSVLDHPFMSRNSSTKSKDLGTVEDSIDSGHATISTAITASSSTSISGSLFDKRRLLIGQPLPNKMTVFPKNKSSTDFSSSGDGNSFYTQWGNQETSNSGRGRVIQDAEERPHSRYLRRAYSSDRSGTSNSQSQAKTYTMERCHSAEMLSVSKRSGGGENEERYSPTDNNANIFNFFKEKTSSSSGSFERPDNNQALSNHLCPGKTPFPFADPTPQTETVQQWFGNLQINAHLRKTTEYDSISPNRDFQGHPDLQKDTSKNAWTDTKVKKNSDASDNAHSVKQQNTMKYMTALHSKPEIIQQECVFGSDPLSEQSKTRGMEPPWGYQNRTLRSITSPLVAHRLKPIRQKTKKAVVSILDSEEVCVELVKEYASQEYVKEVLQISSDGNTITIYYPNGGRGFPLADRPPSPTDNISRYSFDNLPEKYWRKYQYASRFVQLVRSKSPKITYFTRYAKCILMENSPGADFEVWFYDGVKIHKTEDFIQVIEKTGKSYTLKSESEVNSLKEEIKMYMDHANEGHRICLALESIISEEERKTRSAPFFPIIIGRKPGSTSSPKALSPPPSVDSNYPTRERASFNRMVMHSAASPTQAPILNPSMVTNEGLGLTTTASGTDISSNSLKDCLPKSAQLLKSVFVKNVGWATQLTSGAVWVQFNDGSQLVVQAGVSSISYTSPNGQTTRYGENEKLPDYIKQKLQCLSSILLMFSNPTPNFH

K562 = assay: Antitumor activity against human K562 cells after 48 hrs by sulforhodamine B protein assay; assay type: functional; conditions: K562, 48 h
Summary of the method: (§1)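 Part of the NCI 60-cell-line screen. Compounds tested at five concentrations (10^-8 to 10^-4 M) with continuous exposure for 48 h. Cell growth read by sulforhodamine B protein assay, with percent growth from optical density of treated versus untreated control cultures. GI50 is the concentration giving 50% net growth inhibition.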

MDA-MB-435 = assay: Antitumor activity against human MDA-MB435 cells after 48 hrs by sulforhodamine B protein assay; assay type: functional; conditions: MDA-MB-435, 48 h; summary of the method: as §1
[5] = target: Cyclin-dependent kinase 4 (Homo sapiens, UniProt P11802); assay: Inhibition of CDK4
Cyclin-dependent kinase 4, sequence (P11802 whole entry): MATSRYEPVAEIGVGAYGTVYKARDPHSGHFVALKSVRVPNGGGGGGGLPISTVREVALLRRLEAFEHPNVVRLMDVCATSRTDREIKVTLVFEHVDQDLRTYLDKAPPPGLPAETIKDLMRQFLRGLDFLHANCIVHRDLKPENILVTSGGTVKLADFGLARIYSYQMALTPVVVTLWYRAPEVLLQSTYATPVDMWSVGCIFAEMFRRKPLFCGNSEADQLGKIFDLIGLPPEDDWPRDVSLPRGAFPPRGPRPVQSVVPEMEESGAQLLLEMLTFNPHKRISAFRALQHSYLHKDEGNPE

[6] = target: Epidermal growth factor receptor (Homo sapiens) (UniProt P00533); assay: Inhibition of EGFR at 10 uM
Epidermal growth factor receptor (Homo sapiens), sequence (P00533 whole entry): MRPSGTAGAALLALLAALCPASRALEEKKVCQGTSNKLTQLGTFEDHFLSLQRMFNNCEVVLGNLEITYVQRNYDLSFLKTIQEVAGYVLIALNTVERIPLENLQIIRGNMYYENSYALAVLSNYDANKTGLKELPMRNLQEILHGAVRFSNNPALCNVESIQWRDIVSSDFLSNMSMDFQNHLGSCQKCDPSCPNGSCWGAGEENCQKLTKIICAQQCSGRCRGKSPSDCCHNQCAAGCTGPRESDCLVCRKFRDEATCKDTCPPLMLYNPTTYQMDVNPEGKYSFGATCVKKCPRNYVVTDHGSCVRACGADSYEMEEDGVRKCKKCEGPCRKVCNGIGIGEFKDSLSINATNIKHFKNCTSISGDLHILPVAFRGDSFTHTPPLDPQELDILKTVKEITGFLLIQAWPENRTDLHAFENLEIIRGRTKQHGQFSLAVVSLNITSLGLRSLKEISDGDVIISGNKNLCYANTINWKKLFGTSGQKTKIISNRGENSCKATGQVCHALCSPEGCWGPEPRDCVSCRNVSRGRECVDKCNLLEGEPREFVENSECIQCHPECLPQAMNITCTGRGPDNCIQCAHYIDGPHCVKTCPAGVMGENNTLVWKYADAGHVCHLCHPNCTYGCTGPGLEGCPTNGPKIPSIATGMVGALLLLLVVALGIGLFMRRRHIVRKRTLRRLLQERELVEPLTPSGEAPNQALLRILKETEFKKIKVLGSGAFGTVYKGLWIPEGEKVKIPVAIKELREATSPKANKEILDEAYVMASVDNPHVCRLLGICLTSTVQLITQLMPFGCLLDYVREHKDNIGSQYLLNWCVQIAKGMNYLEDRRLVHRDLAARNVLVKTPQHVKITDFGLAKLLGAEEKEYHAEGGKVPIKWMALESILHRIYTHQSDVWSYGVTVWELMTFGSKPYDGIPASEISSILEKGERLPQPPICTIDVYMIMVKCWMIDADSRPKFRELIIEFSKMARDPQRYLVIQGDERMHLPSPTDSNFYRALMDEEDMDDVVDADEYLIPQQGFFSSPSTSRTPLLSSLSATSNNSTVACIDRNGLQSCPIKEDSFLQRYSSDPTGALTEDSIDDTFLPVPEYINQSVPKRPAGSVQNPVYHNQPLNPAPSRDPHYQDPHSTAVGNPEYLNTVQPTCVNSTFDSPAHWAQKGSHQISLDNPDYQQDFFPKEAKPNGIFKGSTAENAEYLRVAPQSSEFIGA

[7] = target: Vascular endothelial growth factor receptor 3 (Homo sapiens, UniProt P35916); assay: Inhibition of VEGFR3
Vascular endothelial growth factor receptor 3, sequence (P35916 whole entry): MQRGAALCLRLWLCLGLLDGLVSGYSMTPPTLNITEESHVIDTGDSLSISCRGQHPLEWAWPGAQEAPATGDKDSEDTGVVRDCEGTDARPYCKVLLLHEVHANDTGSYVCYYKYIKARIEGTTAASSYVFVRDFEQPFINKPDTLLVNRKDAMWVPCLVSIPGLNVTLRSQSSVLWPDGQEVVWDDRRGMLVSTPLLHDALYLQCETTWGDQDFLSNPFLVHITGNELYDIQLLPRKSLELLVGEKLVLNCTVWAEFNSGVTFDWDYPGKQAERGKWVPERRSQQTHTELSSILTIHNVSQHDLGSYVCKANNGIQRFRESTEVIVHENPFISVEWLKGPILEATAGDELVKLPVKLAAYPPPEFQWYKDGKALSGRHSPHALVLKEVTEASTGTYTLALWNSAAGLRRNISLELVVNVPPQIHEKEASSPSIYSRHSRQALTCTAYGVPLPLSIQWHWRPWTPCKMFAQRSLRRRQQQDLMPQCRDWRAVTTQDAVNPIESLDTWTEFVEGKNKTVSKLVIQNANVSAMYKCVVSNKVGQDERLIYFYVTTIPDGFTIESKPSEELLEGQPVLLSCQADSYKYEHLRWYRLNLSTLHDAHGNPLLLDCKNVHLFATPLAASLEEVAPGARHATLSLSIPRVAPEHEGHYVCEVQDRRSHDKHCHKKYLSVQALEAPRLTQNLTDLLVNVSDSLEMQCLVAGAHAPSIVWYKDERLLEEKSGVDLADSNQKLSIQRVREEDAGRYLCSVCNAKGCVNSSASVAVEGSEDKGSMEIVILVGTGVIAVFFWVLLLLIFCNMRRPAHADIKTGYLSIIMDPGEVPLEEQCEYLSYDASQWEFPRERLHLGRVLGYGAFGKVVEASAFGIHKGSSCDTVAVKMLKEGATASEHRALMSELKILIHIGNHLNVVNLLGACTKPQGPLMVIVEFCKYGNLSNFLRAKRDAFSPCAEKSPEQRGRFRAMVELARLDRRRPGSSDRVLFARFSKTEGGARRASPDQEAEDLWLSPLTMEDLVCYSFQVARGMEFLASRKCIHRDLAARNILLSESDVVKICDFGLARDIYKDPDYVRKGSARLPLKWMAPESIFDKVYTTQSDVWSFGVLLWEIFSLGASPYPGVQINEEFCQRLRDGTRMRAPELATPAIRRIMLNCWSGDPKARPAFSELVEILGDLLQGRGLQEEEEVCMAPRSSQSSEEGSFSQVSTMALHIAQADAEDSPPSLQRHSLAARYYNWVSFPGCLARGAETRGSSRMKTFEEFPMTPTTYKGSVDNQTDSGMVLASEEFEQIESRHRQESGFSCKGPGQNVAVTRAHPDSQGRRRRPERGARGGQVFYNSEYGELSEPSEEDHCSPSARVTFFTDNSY

[8] = target: Receptor-type tyrosine-protein kinase FLT3 (Homo sapiens, UniProt P36888); assay: Inhibition of FLT3

SMILES | inhibition [1] [%] | inhibition [2] [%] | inhibition [3] [%] | inhibition [4] [%] | GI50 (K562) [µM] | GI50 (MDA-MB-435) [µM] | pIC50 [5] | inhibition [6] [%] | pIC50 [7] | pIC50 [8]
O=C1Cc2cnn(-c3ccc(F)cc3F)c2-c2ccccc2N1 | < 40 | < 40 | < 40 | < 40 |  |  |  |  |  | 
Cc1ccc(-n2ncc3c2-c2ccccc2NC(=O)C3)cc1 | < 40 | < 40 | < 40 | < 40 | 1.78 | 2.09 |  |  |  | 
O=C1Cc2cnn(-c3ccc(Br)cc3)c2-c2ccccc2N1 | < 40 | < 40 | < 40 | < 40 | 4.07 | 1.91 |  |  |  | 
O=C1Cc2cnn(-c3ccc([N+](=O)[O-])cc3)c2-c2ccccc2N1 | < 40 | < 40 | < 40 | < 40 |  |  |  |  |  | 
CC(C)(C)c1ccc(-n2ncc3c2-c2ccccc2NC(=O)C3)cc1 | < 40 | < 40 | < 40 | < 40 | 31.6 | 18.6 |  |  | < 5.00 | 
O=C1Cc2cnn(-c3ccc(C(F)(F)F)cc3)c2-c2ccccc2N1 | < 40 | < 40 | < 40 | < 40 | 12.6 | 11.2 |  |  |  | 
O=C1Cc2cnn(-c3cc(Cl)cc(Cl)c3)c2-c2ccccc2N1 | < 40 | < 40 | < 40 | < 40 | < 0.01 | < 0.01 |  |  |  | 
COc1ccc(-n2ncc3c2-c2ccccc2NC(=O)C3)cc1 | < 40 | < 40 | < 40 | < 40 | 0.35 | 0.025 |  |  |  | 

Now from value to compound:

inhibition [1] [%] | inhibition [2] [%] | inhibition [3] [%] | inhibition [4] [%] | GI50 (K562) [µM] | GI50 (MDA-MB-435) [µM] | pIC50 [5] | inhibition [6] [%] | pIC50 [7] | pIC50 [8] | SMILES
< 40 | < 40 | < 40 | < 40 |  |  | < 5.00 |  |  |  | O=C1Cc2cnn(-c3cccc(Cl)c3)c2-c2ccccc2N1
< 40 | < 40 | < 40 | < 40 |  |  |  | < 40 |  |  | O=C1Cc2cnn(-c3ccccc3)c2-c2ccccc2N1
< 40 | < 40 | < 40 | < 40 |  |  |  |  |  |  | Cc1ccccc1-n1ncc2c1-c1ccccc1NC(=O)C2
< 40 | < 40 | < 40 | < 40 |  |  |  |  |  |  | O=C1Cc2cnn(-c3ccccc3Cl)c2-c2ccccc2N1
< 40 | < 40 | < 40 | < 40 |  |  |  |  |  | < 5.00 | O=C1Cc2cnn(-c3ccc(Cl)cc3)c2-c2ccccc2N1
< 40 | < 40 | < 40 | < 40 |  |  |  |  |  |  | O=C1Cc2cnn(-c3ccccc3F)c2-c2ccccc2N1
< 40 | < 40 | < 40 | < 40 |  |  |  |  |  |  | O=C1Cc2cnn(-c3ccccc3Br)c2-c2ccccc2N1
